The source made the active and inactive calls. No cut-off for these calls is given here.
Tests used:
[1] = Induction of microtubule disruption in human HaCaT cells assessed as increase in altered metaphase at LD50 after 24 hrs by immunofluorescence assay in presence of UVA light; type: cell-based
[2] = Dark toxicity against human HeLa cells assessed as cell survival at 5 uM incubated for 6 hrs measured after 24 hrs by MTT assay; type: cell-based; conditions: read-out: Survival
Summary of the method: (§1)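 Cells (HaCaT and HeLa in DMEM, HEp-2 in RPMI, each with 10% FBS, at 37 °C and 5% CO2) were treated at 60–70% confluence. The compound was added from a 10^-3 M DMSO stock in medium with 1% FBS (final DMSO <0.5%) at 3·10^-6 to 2.5·10^-5 M and kept in the dark (6 h per table footnote, 18 h per methods). After 24 h, MTT at 50 µg/mL for 4 h, read at 542 nm as % of control OD.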

HeLa [3] = assay: Induction of cell morphological changes in human HeLa cells assessed as cytoplasmic vacuolization at 3 to 5 uM after 24 hrs by Hoechst 33258 staining-based phase contrast microscopy in presence of UVA light; type: functional
HeLa [4] = assay: Induction of apoptotic morphological changes in human HeLa cells at LD50 after 24 hrs by Hoechst 33258 staining-based fluorescence microscopy in presence of UVA light; type: functional, cell-based
HaCaT [5] = assay: Induction of apoptosis in human HaCaT cells at LD50 after 24 hrs by acridine orange/ethidium bromide staining-based assay in presence of 0.25 to 0.5 J/cm'2 UVA light; type: cell-based
[6] = Dark toxicity against human HaCaT cells assessed as cell survival at 5 uM incubated for 6 hrs measured after 24 hrs by MTT assay; type: cell-based; conditions: read-out: Survival; summary of the method: as §1
HEp-2 [7] = assay: Induction of apoptosis in human Hep2 cells at LD50 after 24 hrs by acridine orange/ethidium bromide staining-based assay in presence of 0.25 to 0.5 J/cm'2 UVA light; type: functional, cell-based
HaCaT [8] = assay: Induction of necrotic morphological changes in human HaCaT cells at LD50 after 24 hrs by Hoechst 33258 staining-based fluorescence microscopy in presence of UVA light; type: cell-based
HeLa [9] = assay: Induction of necrotic morphological changes in human HeLa cells at LD50 after 24 hrs by Hoechst 33258 staining-based fluorescence microscopy in presence of UVA light; type: functional, cell-based
HaCaT [10] = assay: Phototoxicity against human HaCaT cells assessed as appearance of rounded cells at LD50 after 24 hrs by acridine orange/ethidium bromide staining-based assay in presence of 0.25 to 0.5 J/cm'2 UVA light; type: cell-based
Summary of the method: (§2)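 Cells (HaCaT, HeLa in DMEM; HEp-2 in RPMI; 10% FBS) at 60–70% confluence were incubated 6 h with 3·10^-6 M photosensitizer (DMSO stock diluted in medium with 1% FBS, final DMSO <0.5%). Medium was replaced and cells were given 0.25 J/cm² UVA (300–400 nm). 24 h later, cells were stained live with 50 µg/ml AO plus 50 µg/ml EtBr in PBS. Within 15 min, 200 cells per condition were scored as living, rounded, apoptotic or necrotic.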

HEp-2 [11] = assay: Induction of apoptotic morphological changes in human Hep2 cells at LD50 after 24 hrs by Hoechst 33258 staining-based fluorescence microscopy in presence of UVA light; type: functional, cell-based
[12] = Drug uptake in golgi apparatus of human HeLa cells at 1 uM after 6 hrs by NBD dye-based fluorescence microscopy; type: ADME, cell-based
Summary of the method: (§3)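 Cells grown on glass coverslips were incubated with 1×10^-6 M photosensitizer for 6 h at 37 °C, washed twice in PBS and imaged live by fluorescence microscopy. Organelle probes (ER-Tracker, ex 374/em 430 nm; NBD-Golgi, ex 466/em 536 nm) were applied for 30 min at the supplier's concentrations, and their patterns were compared with the compound signal.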

HeLa [13] = assay: Increase in mitotic nuclei level in human HeLa cells at LD50 after 24 hrs by Hoechst 33258 staining-based fluorescence microscopy in presence of UVA light; type: functional, cell-based
[14] = Drug uptake in endoplasmic reticulum of human HeLa cells at 1 uM after 6 hrs by ER-tracker dye-based fluorescence microscopy; type: ADME, cell-based; summary of the method: as §3
[15] = Induction of microtubule disruption in human HeLa cells assessed as abnormality in chromosome distribution at LD50 after 24 hrs by immunofluorescence assay in presence of UVA light; type: cell-based
HaCaT [16] = assay: Induction of cell morphological changes in human HaCaT cells assessed as appearance of necrotic cells with loss of membrane integrity at 3 to 5 uM after 24 hrs by Hoechst 33258 staining-based phase contrast microscopy in presence of UVA light
[17] = Drug uptake in endoplasmic reticulum of human HaCaT cells at 1 uM after 6 hrs by ER-tracker dye-based fluorescence microscopy; type: ADME, cell-based; summary of the method: as §3
HeLa [18] = assay: Phototoxicity against human HeLa cells assessed as cell lethality at 3 to 250 uM incubated for 6 hrs followed by UV irradiation at 0.5 J/cm'2 measured after 24 hrs by MTT assay; type: functional
Summary of the method: (§4)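 Cultures at 60–70% confluence were loaded with the photosensitizer for 6 h in medium with 1% FBS and <0.5% DMSO. Medium was then replaced and cells were irradiated with UVA (300–400 nm, 15.9 W/m² at 10 cm), then washed and kept in complete medium for 24 h. Survival was read by MTT (50 µg/mL, 4 h, 542 nm) as % of untreated control OD.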

HaCaT [19] = assay: Induction of apoptotic morphological changes in human HaCaT cells at LD50 after 24 hrs by Hoechst 33258 staining-based fluorescence microscopy in presence of UVA light; type: cell-based
[20] = Phototoxicity against human Hep2 cells assessed as cell lethality at 3 to 250 uM incubated for 6 hrs followed by UV irradiation at 1 J/cm'2 measured after 24 hrs by MTT assay; type: functional, HEp-2; summary of the method: as §4
HaCaT [21] = assay: Induction of cell morphological changes in human HaCaT cells assessed as appearance of apoptotic cells with membrane blebbing at 3 to 5 uM after 24 hrs by Hoechst 33258 staining-based phase contrast microscopy in presence of UVA light
HaCaT [22] = assay: Phototoxicity against human HaCaT cells assessed as cell lethality at 3 to 250 uM incubated for 6 hrs followed by UV irradiation at 2 J/cm'2 measured after 24 hrs by MTT assay; type: cell-based; summary of the method: as §4
HaCaT [23] = assay: Induction of cell morphological changes in human HaCaT cells assessed as cytoplasmic retraction at 3 to 5 uM after 24 hrs by Hoechst 33258 staining-based phase contrast microscopy in presence of UVA light
HEp-2 [24] = assay: Induction of microtubule disruption in human Hep2 cells assessed as increase in mitotic index at LD50 after 24 hrs by immunofluorescence assay in presence of UVA light; type: cell-based
HEp-2 [25] = assay: Induction of cell morphological changes in human Hep2 cells assessed as cellular stretching at 3 to 5 uM after 24 hrs by Hoechst 33258 staining-based phase contrast microscopy in presence of UVA light; type: functional
HeLa [26] = assay: Phototoxicity against human HeLa cells assessed as appearance of rounded cells at LD50 after 24 hrs by acridine orange/ethidium bromide staining-based assay in presence of 0.25 to 0.5 J/cm'2 UVA light; type: functional, cell-based; summary of the method: as §2

SMILES	Activity [1]	viability at 6 h, 5 µM [2]	Activity (HeLa [3])	Activity (HeLa [4])	Activity (HaCaT [5])	viability at 6 h, 5 µM [6]	Activity (HEp-2 [7])	Activity (HaCaT [8])	Activity (HeLa [9])	Activity (HaCaT [10])	Activity (HEp-2 [11])	Drug uptake [12]	Activity (HeLa [13])	Drug uptake [14]	Activity [15]	Activity (HaCaT [16])	Drug uptake [17]	mortality (HeLa [18])	Activity (HaCaT [19])	mortality [20]	further results
COc1cc(C#Cc2ccc(C#CCO[C@@H]3O[C@H](CO)[C@@H](O)[C@H](O)[C@H]3O)cc2N(C)C)c(OC)cc1C#Cc1ccc(C#CCO[C@@H]2O[C@H](CO)[C@@H](O)[C@H](O)[C@H]2O)cc1N(C)C	Non-toxic	93.5%	Active	Active	Toxic	90.9%	Active	Toxic	Active	Toxic	Active	Active	Active	Active	Active	Toxic	Active	>50%	Toxic	>50%	Activity (HaCaT [21]): Toxic; mortality (HaCaT [22]): > 50%; Activity (HaCaT [23]): Toxic; Activity (HEp-2 [24]): Active; Activity (HEp-2 [25]): Active; Activity (HeLa [26]): Active
COc1cc(C#Cc2ccc(C#Cc3cc(OC)c(C#CCO[C@@H]4O[C@H](CO)[C@@H](O)[C@H](O)[C@H]4O)cc3OC)c(N(C)C)c2)c(OC)cc1C#CCO[C@@H]1O[C@H](CO)[C@@H](O)[C@H](O)[C@H]1O	Non-toxic	95.4%	Active	Active	Toxic	91.4%	Active	Toxic	Active	Toxic	Active	Active	Active	Active	Active	Toxic	Active	>50%	Toxic	>50%	Activity (HaCaT [21]): Toxic; mortality (HaCaT [22]): > 50%; Activity (HaCaT [23]): Toxic; Activity (HEp-2 [24]): Active; Activity (HEp-2 [25]): Active; Activity (HeLa [26]): Active

Reference: ChEMBL document CHEMBL3769305, “Glucose-functionalized amino-OPEs as biocompatible photosensitizers in PDT” (Eur J Med Chem, 2016)
